A selection: hits, their analogues and other compounds. The true share with any hit is near 2.7%.
F508del corr: CFTR F508del correction in bronchial cells; activity (quench increase), % at 7.58 µM; CFBE cells, YFP halide quenching; stimulated with forskolin plus potentiator P3; % fluorescence drop versus neutral controls; actives 0.36% (n = 350,000); AID 720511;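 active = mean added fluorescence quench of at least 8% versus neutral control, with both replicates also reaching 8%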;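 note: cells transiently co-express mutant CFTR-F508del with the halide-sensitive YFP; corrector assay measuring rescue of mutant channel to the surface after 24 h compound exposure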
HIV Env fusion: blocks HIV Env-driven cell-cell fusion; HeLa-JRFL Env/CEM21 cell fusion, luciferase; inhibition, % at 12.3 µM; actives 1.1% (n = 360,000); AID 651610;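 active = mean replicate inhibition score of at least 50 and every replicate individually at or above 50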;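 note: 0% = plate neutral controls and 100% = maraviroc near 300 nM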
S100A4 MyoIIA: inhibitors of human S100A4 binding to myosin IIA peptide; S100A4/TAMRA-MyoIIA peptide fluorescence polarization; inhibition, % at 10.7 µM; actives 0.14% (n = 360,000); AID 652163;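 active = mean inhibition of at least 70% across replicates, with every replicate also reaching that level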
Target sequence (P26447 whole entry, looked up): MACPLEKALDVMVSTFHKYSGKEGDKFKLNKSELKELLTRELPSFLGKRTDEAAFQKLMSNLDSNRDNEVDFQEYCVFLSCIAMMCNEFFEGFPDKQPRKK
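incubation = readout 5 min after mixing, signal stable up to 60 min | system = S100A4 monomer protein | buffer or medium = HEPES pH 7.2 with CaCl2, KCl, NaCl, DTT, Triton | benchmarks = neutral control DMSO, positive control TFP | also added = fluorescent myosin IIA peptide, 5 nM | compound dosing = one concentration per compound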
E-sel inducer: induces E-selectin expression in human endothelial cells | P16581 | HUVEC E-selectin immunofluorescence imaging; normalized: neutral wells 0, TNF-alpha wells 100 | activation, % at 7.58 µM | actives 0.37% (n = 260,000);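 active = mean E-selectin-positive cell signal at least 10% of the positive control, reached in at least 60% of replicates, without over 20% cell loss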
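Assay system: HUVEC primary endothelial cells. Input: 3,000 HUVEC seeded per well. Doses: one compound dose added by pin transfer. Read-out basis: % PE-positive cells. Benchmarks: TNF-alpha high, DMSO low. Detection: immunofluorescence imaging. Buffer or medium: EGM-2, gelatin.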
FGF22 binding: FGF22 (human) thermal shift binding. recombinant FGF22 thermal shift, SYPRO orange fluorescence; percent of sucrose octasulfate shift, DMSO zero. actives 1.5% (n = 340,000). Q9HCT0. activity (Tm shift, normalised), % at 9.99 µM;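 active = mean Tm shift, scaled 0 neutral to 100 positive control, at about 1.3% or above, every replicate too, limit read from the data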
Target sequence (Q9HCT0 whole entry, looked up): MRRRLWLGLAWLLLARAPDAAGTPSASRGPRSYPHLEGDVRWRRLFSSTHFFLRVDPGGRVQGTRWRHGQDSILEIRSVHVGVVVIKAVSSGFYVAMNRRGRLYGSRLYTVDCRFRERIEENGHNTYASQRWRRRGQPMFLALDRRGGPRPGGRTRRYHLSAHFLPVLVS
* hit, by the source's call; . = no result given; [ ] = remark or other dose.

SMILES | F508del corr | HIV Env fusion | S100A4 MyoIIA | E-sel inducer | FGF22 binding
COc1ccc2c(c1)-c1c(ssc1=S)C(C)(C)N2C(=O)CSC1=NCCS1 | . | 9.6 | . | . | .
O=S(=O)(CCN1CCCCC1)CCS(=O)(=O)CCN1CCCCC1 | -0.8 | . | -4.5 | 0.4 | 43.6*
CO[C@@H](CN(C)S(=O)(=O)c1ccc(C)cc1)[C@H](C)CN([C@@H](C)CO)S(=O)(=O)c1cccc(Cl)c1 | 10.6* | . | 3.5 | 0.2 | -0.2
CCCNC(=O)C[C@H]1CC[C@H]2[C@@H](COc3ccc(NC(=O)NC(C)C)cc3C(=O)N2C)O1 | 0.1 | . | -4.3 | 0.0 | 0.3
C[C@H](NC(=O)C[C@H]1CC[C@@H](NC(=O)C2CCC2)[C@@H](CO)O1)c1ccccc1 | -0.1 | 6.5[16.7 µM] | 0.5 | -0.1 | 0.6
Cc1noc(C)c1NC(=O)N(C)C[C@H]1OCCCC[C@@H](C)Oc2ccc(NC(=O)Cc3ccccc3)cc2C(=O)N([C@H](C)CO)C[C@H]1C | 0.0 | 3.3[16.7 µM] | -4.8 | 0.0 | 0.5
COc1ccc(NC(=O)N(C)C[C@H]2Oc3ccc(NS(=O)(=O)c4ccc(Cl)cc4)cc3CC(=O)N([C@@H](C)CO)C[C@@H]2C)cc1 | -3.1 | 4.6[16.7 µM] | -0.8 | 0.4 | -0.1
CCOC(=O)N1CCC(NC(=O)C2CCN(c3nc(-c4ccc(OC)cc4)no3)CC2)CC1 | . | 34.4* | . | . | .
CC1=C(C(=O)N2CCOCC2)C(c2ccc(OC(F)F)cc2)NC(=S)N1c1ccccc1 (configuration not stated) | 1.0 | 1.5 | 7.1 | . | 43.2*
CC1CCN(Cc2c(C(=O)N/N=C/c3ccccc3O)nnn2-c2nonc2N)CC1 | 5.1 | 62.6* | 2.0 | . | -0.1
CCCCCCCCN1C(=O)[C@H](CC(=O)NCCC(C)C)C[C@@]2(C(=O)OCC)CCCC=C12 | -4.5 | 61.3* | 10.5 | . | 0.1
O=C(CCCn1c(=S)[nH]c2cc3c(cc2c1=O)OCO3)N1CCN(c2ccc(Cl)cc2)CC1 | . | 98.5* | . | 4.6 | .
O=C(c1ccccc1F)N1CC(=O)N2[C@@H](CO)[C@H](c3ccc(C#Cc4ccccc4)cc3)[C@@H]2C1 | 4.3 | . | 79.2* | -0.1 | .
CC(=O)c1cccc(S(=O)(=O)Nc2ccc3nc(C)sc3c2)c1 | 2.1 | 50.1 | 4.5 | 1.1 | 0.0
Cc1nc2cc(NS(=O)(=O)c3cccc(F)c3)ccc2s1 | -1.5 | 7.1 | 6.6 | 0.2 | 44.1*
Cc1cc(Cl)ccc1OCC(=O)NCC(=O)N/N=C/c1ccco1 | -1.4 | -14.4 | 0.9 | . | 43.3*
COc1ccc(-c2ccc3c(c2)[C@H]2[C@H](CCN2S(=O)(=O)c2ccc(OC)cc2)[C@@H](CO)N3)cc1 | 20.2* | . | . | 2.0 | -0.2
CCC(=O)N1C[C@H](C)[C@H](OC)CN(C)C(=O)c2cc(NC(=O)c3ccc(F)cc3)ccc2OC[C@@H]1C | 1.1 | -15.5[16.7 µM] | 10.9 | 0.3 | -0.4
O=C(CNC(=O)c1ccccc1F)OCc1nc2ccccc2s1 | -1.1 | -12.8 | 3.0 | 0.0 | -0.3
COc1ccc(/C=N/NC(=O)Cc2ccc(Cl)cc2)cc1OC | -1.7 | 0.1 | 6.3 | . | 0.1
CC(C)NC(=O)Nc1cccc2c1O[C@H](CN(C)S(=O)(=O)c1ccccc1)[C@H](C)CN([C@H](C)CO)C2=O | 4.5 | . | -10.1 | -0.7 | -0.1
O=C(c1ccc(F)cc1)N1CC(=O)N2[C@H](CO)[C@H](c3ccc(-c4ccccc4)cc3)[C@@H]2C1 | 3.3 | . | -4.7 | 0.0 | .
COc1ccc(CNC(=O)Nc2nc(C(N)Cc3ccc(Cl)cc3)cs2)cc1 (configuration not stated) | 5.6 | 13.4 | -4.4 | 0.0 | 0.0
Cc1cccc(N2CCN(C(=O)CCCSc3nc4ccccc4[nH]3)CC2)c1C | . | 73.5* | . | . | .
